Assay results as given in ChEMBL document CHEMBL1152519, “Synthesis, structural activity-relationships, and biological evaluation of novel amide-based allosteric binding site antagonists in NR1A/NR2B N-methyl-D-aspartate receptors” (Bioorg Med Chem, 2009).
Active and inactive are the calls of the source. The calls are words filed in the database; no cut-off is given here.

What was measured:
[1] = target: Glutamate receptor ionotropic, kainate 2 (Rattus norvegicus) (UniProt P42260); experiment: Antagonist activity at rat recombinant GluR6 expressed in Xenopus laevis oocytes assessed as inhibition of concanavalin A/glutamate-induced current at 3 uM by two electrode voltage clamp method relative to control; type: functional, cell-based; conditions: Oocyte
Summary of the method: (§1)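 Oocytes expressing homomeric GluR6 (5–10 ng cRNA) pretreated 5 min with 10 μM concanavalin-A. Currents evoked by 100 μM glutamate at −40 mV, with or without 3 μM compound, and given as percent of control. Mean ± SEM of 4–10 oocytes; paired t-test.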

[2] = target: T1, Glutamate NMDA receptor; Grin1/Grin2b (Rattus norvegicus) (UniProt P35439+Q00960); experiment: Antagonist activity at rat recombinant NR1/NR2B receptor expressed in Xenopus laevis oocytes assessed as inhibition of glutamate/glycine-induced current at 3 uM by two electrode voltage clamp method; type: functional, cell-based; conditions: Oocyte
Summary of the method: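 Oocytes (stage V–VI, Xenopus laevis) injected with NR1 and NR2 cRNA, held 1–7 d at 15 °C. TEVC at −40 mV, 23 °C, in 90 NaCl/1 KCl/10 HEPES/0.5 BaCl2 (mM) plus 10 μM EDTA. Current to 50 μM glutamate plus 30 μM glycine with 3 μM compound, given as percent of control; 4–10 oocytes.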

Rattus norvegicus = species: Rattus norvegicus; experiment: Inhibition of voltage-gated potassium channel in Sprague-Dawley rat cortical neuron at 3 uM by whole cell patch clamp technique
[3] = target: Glutamate receptor ionotropic, kainate 2 (Rattus norvegicus) (UniProt P42260); experiment: Antagonist activity at rat recombinant GluR6 expressed in Xenopus laevis oocytes assessed as inhibition of concanavalin A/glutamate-induced current at 3 uM by two electrode voltage clamp method; type: functional, cell-based; conditions: Oocyte; summary of the method: as §1
Oocyte = experiment: Antagonist activity at rat NR1/NR2B receptor deltaATD mutant expressed in Xenopus laevis oocytes assessed as inhibition of glutamate/glycine-induced current at 0.01 to 100 uM by two electrode voltage clamp method; type: functional, cell-based
Summary of the method: (§2)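 Oocytes express NR1/NR2B amino-terminal-domain mutants (mouse D101A point mutant; rat ATD deletion). Concentration–effect curves were recorded by two-electrode voltage clamp at −40 mV and 23 °C, with 50 μM glutamate plus 30 μM glycine. Each step is compound plus agonists, expressed relative to agonists alone.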

[4] = target: T1, Glutamate NMDA receptor; Grin1/Grin2b (Rattus norvegicus); experiment: Antagonist activity at rat recombinant NR1/NR2B receptor expressed in Xenopus laevis oocytes assessed as voltage-independent inhibition of glutamate/glycine-induced current at 0.054 uM by two electrode voltage clamp method; type: functional, cell-based; conditions: Oocyte
Summary of the method: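 Rat NR1/NR2B oocytes were voltage clamped and the current–voltage relation recorded for 50 μM glutamate plus 30 μM glycine, with and without 0.054 μM compound coapplied; n = 5.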

hERG (KCNH2) = hERG (KCNH2) (Homo sapiens, UniProt Q12809); experiment: Displacement of [3H]astemizole from human recombinant ERG expressed in HEK293 cells at 10 uM; type: cell-based; conditions: HEK293 cells expressing human recombinant ERG, probe [3H]astemizole, read-out: Activity
[5] = target: Glutamate receptor ionotropic, NMDA 2B (Mus musculus, UniProt P35438+Q01097, D101A); experiment: Antagonist activity at mouse NR1/NR2B receptor D101A mutant expressed in Xenopus laevis oocytes assessed as inhibition of glutamate/glycine-induced current by two electrode voltage clamp method; type: functional, cell-based, Oocyte; summary of the method: as §2
[6] = target: Glutamate NMDA receptor; Grin1/Grin2b (Rattus norvegicus, UniProt P35439+Q00960); experiment: Antagonist activity at rat recombinant NR1/NR2B receptor expressed in frog oocytes assessed as inhibition of glutamate/glycine-induced current by two electrode voltage clamp method; type: functional, cell-based, Oocyte
Summary of the method: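 Xenopus oocytes expressing NR1/NR2 (wild type or amino terminal domain deletion mutant) recorded by TEVC at −40 mV, room temperature, pH 7.4–7.6, with EDTA 10 μM. Maximal glutamate/glycine applied alone, then with 5–8 successive compound concentrations. Leak-corrected; responses under 50 nA excluded. IC50 from fitted composite curve. NR1/NR2A oocytes were pre-incubated in 50 μM BAPTA-AM.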

[7] = target: Glutamate receptor ionotropic, NMDA 1/NMDA 2B (Mus musculus) (UniProt P35438+Q01097); experiment: Antagonist activity at mouse recombinant NR1/NR2B receptor expressed in Xenopus laevis oocytes assessed as inhibition of glutamate/glycine-induced current at 3 uM by two electrode voltage clamp method; type: functional, cell-based; conditions: Oocyte

Sequence of Glutamate receptor ionotropic, kainate 2 (Rattus norvegicus) (P42260 whole entry): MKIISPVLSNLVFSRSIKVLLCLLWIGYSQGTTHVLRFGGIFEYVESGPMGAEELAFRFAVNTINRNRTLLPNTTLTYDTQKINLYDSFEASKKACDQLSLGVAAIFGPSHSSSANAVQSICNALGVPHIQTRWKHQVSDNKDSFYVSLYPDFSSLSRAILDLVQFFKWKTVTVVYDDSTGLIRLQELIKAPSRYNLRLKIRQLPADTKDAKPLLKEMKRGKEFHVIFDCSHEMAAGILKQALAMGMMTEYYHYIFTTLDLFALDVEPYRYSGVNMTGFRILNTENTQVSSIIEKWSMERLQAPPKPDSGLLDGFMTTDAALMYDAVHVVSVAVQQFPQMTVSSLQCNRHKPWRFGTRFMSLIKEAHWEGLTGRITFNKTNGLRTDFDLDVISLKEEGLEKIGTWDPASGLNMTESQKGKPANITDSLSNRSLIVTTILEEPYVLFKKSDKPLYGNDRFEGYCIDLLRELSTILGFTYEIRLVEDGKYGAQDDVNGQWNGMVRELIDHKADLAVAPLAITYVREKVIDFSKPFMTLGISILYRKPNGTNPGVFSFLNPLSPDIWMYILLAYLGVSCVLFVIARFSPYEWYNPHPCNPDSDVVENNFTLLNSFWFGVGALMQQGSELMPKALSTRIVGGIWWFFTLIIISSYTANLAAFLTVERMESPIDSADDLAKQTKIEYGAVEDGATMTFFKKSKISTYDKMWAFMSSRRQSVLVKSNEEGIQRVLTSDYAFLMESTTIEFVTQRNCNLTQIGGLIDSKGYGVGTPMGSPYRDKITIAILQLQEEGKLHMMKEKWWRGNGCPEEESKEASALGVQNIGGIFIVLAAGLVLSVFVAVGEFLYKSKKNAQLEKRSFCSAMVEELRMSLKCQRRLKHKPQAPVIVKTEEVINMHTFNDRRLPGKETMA
Sequence of hERG (KCNH2) (Q12809 whole entry): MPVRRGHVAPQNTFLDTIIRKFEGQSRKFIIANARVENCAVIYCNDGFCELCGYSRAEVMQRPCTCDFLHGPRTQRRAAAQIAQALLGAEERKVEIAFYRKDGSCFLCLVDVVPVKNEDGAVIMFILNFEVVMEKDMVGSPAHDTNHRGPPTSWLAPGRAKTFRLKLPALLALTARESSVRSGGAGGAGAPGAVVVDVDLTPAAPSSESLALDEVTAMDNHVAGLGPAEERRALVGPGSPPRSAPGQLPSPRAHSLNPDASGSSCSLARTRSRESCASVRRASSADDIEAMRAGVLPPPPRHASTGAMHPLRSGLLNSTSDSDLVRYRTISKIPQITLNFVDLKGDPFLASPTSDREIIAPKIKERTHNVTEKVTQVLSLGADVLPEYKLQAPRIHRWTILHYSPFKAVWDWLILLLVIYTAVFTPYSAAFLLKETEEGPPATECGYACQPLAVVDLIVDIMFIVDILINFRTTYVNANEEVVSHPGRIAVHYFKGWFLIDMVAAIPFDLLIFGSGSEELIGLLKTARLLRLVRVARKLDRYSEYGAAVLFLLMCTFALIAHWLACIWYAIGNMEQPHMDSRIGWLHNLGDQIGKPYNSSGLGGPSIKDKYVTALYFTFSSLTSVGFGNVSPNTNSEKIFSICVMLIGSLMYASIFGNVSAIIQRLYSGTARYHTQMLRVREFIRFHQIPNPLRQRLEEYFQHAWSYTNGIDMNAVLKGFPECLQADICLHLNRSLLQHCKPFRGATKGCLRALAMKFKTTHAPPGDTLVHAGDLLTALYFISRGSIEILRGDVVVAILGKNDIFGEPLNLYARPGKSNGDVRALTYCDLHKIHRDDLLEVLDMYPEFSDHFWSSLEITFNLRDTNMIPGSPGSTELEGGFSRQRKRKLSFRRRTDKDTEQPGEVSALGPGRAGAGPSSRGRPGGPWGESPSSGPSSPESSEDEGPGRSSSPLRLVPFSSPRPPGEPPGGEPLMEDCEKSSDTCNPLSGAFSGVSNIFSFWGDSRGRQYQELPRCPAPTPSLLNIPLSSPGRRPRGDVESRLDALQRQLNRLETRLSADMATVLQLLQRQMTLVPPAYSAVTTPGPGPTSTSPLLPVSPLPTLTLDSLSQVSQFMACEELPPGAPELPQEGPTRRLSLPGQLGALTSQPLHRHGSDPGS
Sequence of Glutamate receptor ionotropic, NMDA 2B (Q01097 whole entry D101A, one chain of several): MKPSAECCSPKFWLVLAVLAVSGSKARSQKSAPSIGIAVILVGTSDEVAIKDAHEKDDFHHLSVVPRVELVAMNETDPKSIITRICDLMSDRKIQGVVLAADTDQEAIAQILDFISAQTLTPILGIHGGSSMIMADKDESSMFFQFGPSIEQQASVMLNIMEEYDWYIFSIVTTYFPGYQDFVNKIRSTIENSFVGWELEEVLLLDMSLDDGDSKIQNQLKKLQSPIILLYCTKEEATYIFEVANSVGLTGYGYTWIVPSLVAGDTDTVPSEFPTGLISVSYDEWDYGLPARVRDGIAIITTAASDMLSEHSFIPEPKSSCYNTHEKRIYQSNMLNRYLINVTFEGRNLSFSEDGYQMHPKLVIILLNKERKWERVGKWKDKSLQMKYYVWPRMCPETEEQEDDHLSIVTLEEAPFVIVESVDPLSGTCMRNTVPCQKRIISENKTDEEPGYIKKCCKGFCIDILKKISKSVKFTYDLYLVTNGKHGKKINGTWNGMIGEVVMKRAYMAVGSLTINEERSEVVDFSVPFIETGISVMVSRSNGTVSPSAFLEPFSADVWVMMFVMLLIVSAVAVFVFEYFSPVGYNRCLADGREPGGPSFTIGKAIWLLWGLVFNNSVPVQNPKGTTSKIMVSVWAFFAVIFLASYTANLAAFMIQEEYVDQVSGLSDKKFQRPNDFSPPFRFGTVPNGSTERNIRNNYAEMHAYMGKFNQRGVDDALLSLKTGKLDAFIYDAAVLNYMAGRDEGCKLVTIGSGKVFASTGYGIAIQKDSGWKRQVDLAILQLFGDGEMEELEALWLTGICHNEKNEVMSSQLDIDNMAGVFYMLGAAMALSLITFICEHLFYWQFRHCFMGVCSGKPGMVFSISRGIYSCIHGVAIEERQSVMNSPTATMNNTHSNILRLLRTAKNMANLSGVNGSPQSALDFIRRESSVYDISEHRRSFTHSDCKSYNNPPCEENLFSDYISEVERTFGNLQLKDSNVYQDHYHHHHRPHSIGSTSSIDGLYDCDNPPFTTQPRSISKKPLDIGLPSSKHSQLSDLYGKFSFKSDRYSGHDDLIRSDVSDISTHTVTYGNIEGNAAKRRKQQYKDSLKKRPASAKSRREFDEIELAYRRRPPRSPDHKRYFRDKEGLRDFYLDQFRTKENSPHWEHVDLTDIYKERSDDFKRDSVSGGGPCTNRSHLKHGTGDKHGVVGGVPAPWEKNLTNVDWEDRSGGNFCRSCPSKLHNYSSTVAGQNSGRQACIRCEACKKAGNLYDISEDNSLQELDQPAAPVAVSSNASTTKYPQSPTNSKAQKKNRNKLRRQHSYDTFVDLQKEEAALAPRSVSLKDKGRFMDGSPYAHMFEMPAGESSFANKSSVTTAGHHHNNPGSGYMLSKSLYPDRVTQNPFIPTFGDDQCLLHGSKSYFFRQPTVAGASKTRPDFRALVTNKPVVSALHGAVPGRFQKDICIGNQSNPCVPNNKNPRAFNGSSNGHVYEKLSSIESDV

Question: `CS(=O)(=O)Nc1ccc(OCC(=O)NCCNc2ccc(Cl)c(Cl)c2)cc1` was tested. Which % response [1] did it give?
Answer: Its % response is 99%.

Question: What about the inhibition [2] of the same compound?
Answer: Its inhibition is 88%.

Question: And the inhibition (Rattus norvegicus)?
Answer: The inhibition was “inactive”.

Question: What about the inhibition [3] of the same compound?
Answer: Its inhibition is “inactive”.

Question: What about the inhibition (Oocyte) of the same compound?
Answer: The inhibition was “inactive”.

Question: And the inhibition [4]?
Answer: The inhibition was “Active”.

Question: And the inhibition at 10 µM (hERG (KCNH2))?
Answer: The inhibition at 10 µM was 43%.

Question: And the IC50 [5]?
Answer: Its IC50 is 52 µM.

Question: And the IC50 [6]?
Answer: The IC50 was 57 nM.

Question: What about the inhibition [7] of the same compound?
Answer: Its inhibition is 78%.
